Data from ChEMBL document CHEMBL2202976, “Structure requirements for anaerobe processing of azo compounds: implications for prodrug design” (Bioorg Med Chem Lett, 2012).

Assays:
Type in all cases: ADME
[1] = Prodrug conversion assessed as Clostridium perfringens azoreductase-mediated disproportionation to parent amine by HPLC analysis
[2] = Drug metabolism assessed as Clostridium perfringens azoreductase-mediated reduction within 4 hrs by HPLC analysis
[3] = Prodrug conversion assessed as Clostridium perfringens azoreductase-mediated prednisolone formation by HPLC analysis
[4] = Drug metabolism assessed as Clostridium perfringens azoreductase-mediated hydrazine intermediate formation by LCMS analysis
How it was run: (§1)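 Azo substrate incubated in Clostridium perfringens culture. Samples taken at 0 h and 6 h and analysed by LCMS, resolving parent azo isomer peaks from the hydrazine intermediate peak.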

[5] = Drug metabolism assessed as Clostridium perfringens azoreductase-mediated reoxidation of hydrazine intermediate to parent azo compound by LCMS analysis; how it was run: as §1
[6] = Drug metabolism assessed as Clostridium perfringens azoreductase-mediated reoxidation of hydrazine intermediate to parent azo compound at 6 hrs by LCMS analysis; how it was run: as §1
[7] = Drug metabolism assessed as Clostridium perfringens azoreductase-mediated dihydroquinolone derivative formation by HPLC analysis
azoreductase = assay: Drug metabolism assessed as Clostridium perfringens azoreductase-mediated reduction at 6 hrs by HPLC analysis; settings: read-out: Drug metabolism
How it was run: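 Azo substrates incubated with Clostridium perfringens culture and sampled over time to 6 h. Parent loss and product formation followed by reverse-phase HPLC with PDA UV detection, with the azo chromophore absorbing at 300–400 nm.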

[8] = Drug metabolism assessed as Clostridium perfringens-mediated hydrazine intermediate formation at 6 hrs by LCMS analysis; how it was run: as §1

SMILES	Drug metabolism [1]	Drug metabolism [2]	Drug metabolism [4]	Drug metabolism [5]	also measured
O=C(O)c1ccc(/N=N/c2ccc(O)cc2)cc1	Active	Active	–	–	–
O=C(O)CCc1ccccc1/N=N/c1ccc(C(=O)NCC(=O)O)cc1	–	–	–	–	Drug metabolism [3]: Not Active
O=C(O)c1cccc(/N=N/c2ccccc2)c1	–	–	Active	Active	–
CN(C)c1ccc(/N=N/c2ccccc2)cc1 [DIMETHYL YELLOW]	Active	Active	–	–	–
O=C(O)CCc1ccccc1/N=N/c1ccc(C(=O)O)cc1	–	–	–	–	Drug metabolism [3]: Not Active
Oc1ccc(/N=N/c2ccc(Br)cc2)cc1	Active	Active	–	–	–
Brc1ccc(/N=N/c2ccccc2)cc1	–	–	Active	Active	–
O=[N+]([O-])c1ccc(/N=N/c2ccc(O)cc2)cc1	Active	Active	–	–	–
C[C@]12C=CC(=O)C=C1CC[C@@H]1[C@@H]2[C@@H](O)C[C@@]2(C)[C@H]1CC[C@]2(O)C(=O)COC(=O)CCc1ccccc1/N=N/c1ccc(C(=O)O)cc1	–	–	–	–	Drug metabolism [6]: Active; Drug metabolism [7]: Not Active; metabolised at 6 h (azoreductase): 55%; Drug metabolism [3]: Not Active; Drug metabolism [8]: Active
FC(F)(F)c1ccc(/N=N/c2ccccc2)cc1	Active	–	Active	Not Active	–
N#Cc1ccc(/N=N/c2ccccc2)cc1	–	–	Active	Active	–
O=C(O)c1ccc(/N=N/c2ccccc2)cc1	–	–	Active	Active	–
N#Cc1ccc(/N=N/c2ccc(O)cc2)cc1	Active	Active	–	–	–
CN(C)c1ccc(/N=N/c2ccccc2C(=O)O)cc1	Active	Active	–	–	–
